Values after ≈ are worked out from the molar mass of the structure shown. Values joined by “and” are separate entries in the source; they are usually repeats but may differ in a detail not shown here. Identical values can stand only once. “Also recorded” adds a separate entry of the source.
Experiments:
[1] = Volunteer infection study; format: in vivo, human
Outline: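 Intravenously inoculated, blood-stage P falciparum-infected healthy volunteers received one fasted oral dose (150, 400 or 800 mg). They stayed in the clinic until day 4, then attended outpatient follow-up to day 44.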

[2] = oral administration of 3–5 mg/kg; cited from earlier work
Plasmodium spp = settings: cited from earlier work
Plasmodium falciparum [3] = settings: cited from earlier work
[4] = SAD: M5717 whole-blood pharmacokinetics; format: in vivo, human; settings: for Vd/F / half-life / AUC(0-inf) / AUC(0-t): whole blood; for AUC(0-t): SAD 2100 mg oral, N=1
CYP3A4 = settings: preclinical studies, no reference given; cited from earlier work
Plasmodium falciparum [5] = assay: VIS: parasite clearance kinetics and recrudescence; format: in vivo; settings: for PRR48 (95% CI), second phase: cohort estimate
Outline: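 Volunteers were given about 2800 viable P falciparum-infected erythrocytes intravenously on day −8. Parasitaemia was measured by qPCR of the 18S rRNA gene, twice daily from day 4 after inoculation. A single fasted oral dose (150, 400 or 800 mg) was given when parasitaemia was expected to reach ≥5000 parasites/mL. […] Recrudescence was followed to day 28; artemether–lumefantrine was given on recrudescence or at day 21.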

[6] = VIS: M5717 whole-blood pharmacokinetics; format: in vivo; settings: human, po
Outline: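 Healthy malaria-naive adults (18–55 y) were inoculated intravenously with about 2800 viable P falciparum-infected erythrocytes on day −8. On day 1 they took a single oral capsule dose (150, 400 or 800 mg) with 250 mL water after fasting ≥8 h, with no food until 4 h. The test compound was measured in whole blood (LLOQ 1 ng/mL), giving AUC0–∞, apparent terminal t½ and Vz/F.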

[7] = Single ascending dose study; format: in vivo, human
M5717-resistant mutants = settings: pyronaridine partnered with M5717; cited from earlier work
[8] = SAD 2100 mg single oral dose, N=1
[9] = SAD, all 49 participants dosed with M5717

O=C(NCCN1CCCC1)c1cc(-c2ccc(CN3CCOCC3)cc2)nc2ccc(F)cc12 [M5717]
Any adverse event ([1]; VIS 150 mg single oral dose): 6 (100%) n (%) | Any adverse event related to study treatment ([1]; VIS 150 mg single oral dose): 0 n (%) | Moderate adverse event (grade 2) ([1]; VIS 150 mg single oral dose): 2 (33%) n (%) | Moderate adverse event (grade 2) related to study treatment ([1]; VIS 150 mg single oral dose): 0 n (%) | Severe adverse event (grade 3) ([1]; VIS 150 mg single oral dose): 0 n (%) | Any adverse event ([1]; VIS 400 mg single oral dose): 8 (100%) n (%) | Moderate adverse event (grade 2) ([1]; VIS 400 mg single oral dose): 3 (38%) n (%) | Moderate adverse event (grade 2) related to study treatment ([1]; VIS 400 mg single oral dose): 0 n (%) | Severe adverse event (grade 3) ([1]; VIS 400 mg single oral dose): 0 n (%) | Any adverse event ([1]; VIS 800 mg single oral dose): 7 (88%) n (%) | Any adverse event related to study treatment ([1]; VIS 800 mg single oral dose): 0 n (%) | Moderate adverse event (grade 2) ([1]; VIS 800 mg single oral dose): 2 (25%) n (%) | Moderate adverse event (grade 2) related to study treatment ([1]; VIS 800 mg single oral dose): 0 n (%) | Severe adverse event (grade 3) ([1]; VIS 800 mg single oral dose): 1 (13%) n (%) | Participants with at least one adverse event after M5717 dosing ([1]; VIS, all 22 participants): 21 (95%) n (%) | Half-life in preclinical animal studies [2]: 18 to 20 h | Minimum inhibitory concentration (MIC) (Plasmodium spp; estimated in mice): 3 ng/mL (≈ 6.49 nM) | Minimum parasiticidal concentration (Plasmodium spp; estimated in mice): 10 ng/mL | Lag in antimalarial activity (Plasmodium spp; in vitro and in the mouse efficacy model): 24 to 48 h | Potency against Plasmodium falciparum (Plasmodium falciparum [3]): nanomolar potency | Time of peak whole-blood concentration after dosing ([4]; across dose levels, SAD and VIS): approximately 2 h | Time with M5717 concentration at least 3 ng/mL in all participants ([4]; doses of 150 mg and higher): at least 168 h | Time with M5717 concentration 10 ng/mL or higher in all participants ([4]; doses of 400 mg or higher): at least 168 h | Terminal half-life predicted before the study ([4]; human, prediction before the study): 250 h | Vd/F ([4]; human, oral): 5880 to 9510 L | half-life ([4]; human, oral): 106 to 193 h | half-life ([4]; human, oral, 200 mg): 133 to 145 h | AUC(0-inf) ([4]; human, po, 50 mg): 997 ng·h/mL | Vd/F ([4]; human, po, 50 mg): 7640 L | half-life ([4]; human, po, 50 mg): 133 h | AUC(0-inf) ([4]; human, po, 100 mg): 1710 ng·h/mL | Vd/F ([4]; human, po, 100 mg): 8890 L | half-life ([4]; human, po, 100 mg): 133 h | AUC(0-inf) ([4]; human, po, 200 mg): 3500 ng·h/mL | Vd/F ([4]; human, po, 200 mg): 9510 L | half-life ([4]; human, po, 200 mg): 145 h | Vd/F ([4]; human, po, 400 mg): 7100 L | half-life ([4]; human, po, 400 mg): 155 h | Vd/F ([4]; human, po, 600 mg): 7160 L | half-life ([4]; human, po, 600 mg): 181 h | Vd/F ([4]; human, po, 1000 mg): 6770 L | half-life ([4]; human, po, 1000 mg): 169 h | Vd/F ([4]; human, po, 1250 mg): 6830 L | half-life ([4]; human, po, 1250 mg): 180 h | Vd/F ([4]; human, po, 1800 mg): 7060 L | half-life ([4]; human, po, 1800 mg): 181 h | AUC(0-inf) ([4]; human, po, 2100 mg): 43000 ng·h/mL | Vd/F ([4]; human, po, 2100 mg): 7870 L | half-life ([4]; human, po, 2100 mg): 140 h | AUC(0-t) ([4]; human, po, 2100 mg, AUC0–144h): 27200 ng·h/mL | AUC(0-t) ([4]; human, po, 2100 mg, AUC0–t): 42200 ng·h/mL | Active or toxic metabolites (CYP3A4): no active or toxic metabolites identified | Time of recrudescence after M5717 dosing (Plasmodium falciparum [5]; VIS 150 mg, individual participants): 10 days and 11 days and 19 days | Recrudescence incidence (Plasmodium falciparum [5]; VIS 150 mg, six participants): 50% | PRR48 (95% CI), second phase (Plasmodium falciparum [5]; VIS 400 mg single oral dose, N=6): 5127 (1006 to 26 132) | Time of recrudescence after M5717 dosing (Plasmodium falciparum [5]; VIS 400 mg, both participants): 12 days | Recrudescence incidence (Plasmodium falciparum [5]; VIS 400 mg, eight participants): 25% | PRR48 (95% CI), second phase (Plasmodium falciparum [5]; VIS 800 mg single oral dose, N=7): 436 (179 to 1061) | Recrudescence (Plasmodium falciparum [5]; VIS 800 mg, up to 21 days after dosing): No recrudescence | Duration of initial slow parasite clearance phase (Plasmodium falciparum [5]; VIS 150, 400, 800 mg): 35 to 55 h | Parasite clearance following M5717 dosing (Plasmodium falciparum [5]; VIS 150, 400, 800 mg): all participants | AUC(0-inf) ([6]; 150 mg): 3100 ng·h/mL | Vd/F ([6]; 150 mg): 5880 L | half-life ([6]; 150 mg): 106 h | Vd/F ([6]; 400 mg): 6530 L | half-life ([6]; 400 mg): 146 h | Vd/F ([6]; 800 mg): 8890 L | half-life ([6]; 800 mg): 193 h | M5717-related dizziness ([7]; 1800 mg only): three | M5717-related blurred vision ([7]; 1800 mg or 2100 mg groups only): four | M5717-related oral hypoesthesia ([7]; 1800 mg or 2100 mg groups only): three | Any adverse event ([7]; SAD 50 mg single oral dose): 6 (100%) n (%) | Moderate adverse event (grade 2) ([7]; SAD 50 mg single oral dose): 1 (17%) n (%) | Moderate adverse event (grade 2) related to study treatment ([7]; SAD 50 mg single oral dose): 0 n (%) | Severe adverse event (grade 3) ([7]; SAD 50 mg single oral dose): 1 (17%) n (%) | Any adverse event ([7]; SAD 100 mg single oral dose): 5 (83%) n (%) | Moderate adverse event (grade 2) ([7]; SAD 100 mg single oral dose): 1 (17%) n (%) | Moderate adverse event (grade 2) related to study treatment ([7]; SAD 100 mg single oral dose): 0 n (%) | Severe adverse event (grade 3) ([7]; SAD 100 mg single oral dose): 0 n (%) | Any adverse event ([7]; SAD 200 mg single oral dose): 3 (50%) n (%) | Moderate adverse event (grade 2) ([7]; SAD 200 mg single oral dose): 0 n (%) | Moderate adverse event (grade 2) related to study treatment ([7]; SAD 200 mg single oral dose): 0 n (%) | Severe adverse event (grade 3) ([7]; SAD 200 mg single oral dose): 0 n (%) | Any adverse event ([7]; SAD 400 mg single oral dose): 4 (67%) n (%) | Moderate adverse event (grade 2) ([7]; SAD 400 mg single oral dose): 0 n (%) | Moderate adverse event (grade 2) related to study treatment ([7]; SAD 400 mg single oral dose): 0 n (%) | Severe adverse event (grade 3) ([7]; SAD 400 mg single oral dose): 0 n (%) | Any adverse event ([7]; SAD 600 mg single oral dose): 3 (50%) n (%) | Moderate adverse event (grade 2) ([7]; SAD 600 mg single oral dose): 1 (17%) n (%) | Moderate adverse event (grade 2) related to study treatment ([7]; SAD 600 mg single oral dose): 0 n (%) | Severe adverse event (grade 3) ([7]; SAD 600 mg single oral dose): 0 n (%) | Any adverse event ([7]; SAD 1000 mg single oral dose): 4 (67%) n (%) | Moderate adverse event (grade 2) ([7]; SAD 1000 mg single oral dose): 0 n (%) | Moderate adverse event (grade 2) related to study treatment ([7]; SAD 1000 mg single oral dose): 0 n (%) | Severe adverse event (grade 3) ([7]; SAD 1000 mg single oral dose): 0 n (%) | Any adverse event ([7]; SAD 1250 mg single oral dose): 5 (83%) n (%) | Moderate adverse event (grade 2) ([7]; SAD 1250 mg single oral dose): 1 (17%) n (%) | Moderate adverse event (grade 2) related to study treatment ([7]; SAD 1250 mg single oral dose): 1 (17%) n (%) | Severe adverse event (grade 3) ([7]; SAD 1250 mg single oral dose): 0 n (%) | Any adverse event ([7]; SAD 1800 mg single oral dose): 6 (100%) n (%) | Moderate adverse event (grade 2) ([7]; SAD 1800 mg single oral dose): 0 n (%) | Moderate adverse event (grade 2) related to study treatment ([7]; SAD 1800 mg single oral dose): 0 n (%) | Severe adverse event (grade 3) ([7]; SAD 1800 mg single oral dose): 0 n (%) | Any adverse event [7, 8]: 1 (100%) n (%) | Any adverse event related to study treatment [7, 8]: 1 (100%) n (%) | Moderate adverse event (grade 2) [7, 8]: 1 (100%) n (%) | Moderate adverse event (grade 2) related to study treatment [7, 8]: 1 (100%) n (%) | Severe adverse event (grade 3) [7, 8]: 0 n (%) | Serious adverse events ([7]; SAD and VIS): No adverse event was serious; also recorded: No serious adverse events | Severity of adverse events related to M5717 ([7]; SAD and VIS): mild or moderate | Vital signs, ECGs, clinical laboratory parameters ([7]; SAD and VIS): No dose-related trends | Participants with adverse events related to M5717 [7, 9]: 12 (24%) n (%) | Participants with at least one adverse event [7, 9]: 37 (76%) n (%) | Dose up to which M5717 is well tolerated ([7]; single oral dose, healthy adults): ≤ 1250 mg

COc1ccc2nc3cc(Cl)ccc3c(Nc3cc(CN4CCCC4)c(O)c(CN4CCCC4)c3)c2n1 [pyronaridine]
Selection of M5717-resistant mutants (M5717-resistant mutants): prevented selection of M5717-resistant mutants
